# Source: ChEMBL document CHEMBL1137333, “Synthesis, radiosynthesis, and biological evaluation of carbon-11 labeled 2beta-carbomethoxy-3beta-(3'-((Z)-2-haloethenyl)phenyl)nortropanes: candidate radioligands for in vivo imaging of the serotonin transporter with positron emission tomography” (J Med Chem, 2006)
# Columns and labels:
# [1] = tested on: Cynomolgus monkey; assay: Uptake in anesthetized cynomolgus monkey caudate after 45.0 mins; format: ADME, organism-based, Caudate nucleus; conditions: in vivo, 0.75 h
# Outline: (§1)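 Baseline microPET (Concorde P4) regional brain time-activity curves in anesthetized cynomolgus monkey following injection of the [11C]-labelled tracer, with radioactivity followed over the scan.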
# [2] = tested on: Cynomolgus monkey; assay: Uptake in anesthetized cynomolgus monkey caudate after 75.0 mins; format: ADME, organism-based, Caudate nucleus; conditions: in vivo, 1.25 h; outline: as §1
# [3] = tested on: Cynomolgus monkey; assay: Uptake in anesthetized cynomolgus monkey caudate after 115.0 mins; format: ADME, organism-based, Caudate nucleus; conditions: in vivo; outline: as §1
# [4] = tested on: Cynomolgus monkey; assay: Uptake in anesthetized cynomolgus monkey putamen after 1.5 mins; format: ADME, organism-based; conditions: in vivo, 0.025 h
# Outline: (§2)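 Baseline microPET (Concorde P4) scan in anesthetized cynomolgus monkeys after injection of the carbon-11 labeled tracer, with no chase drug. Regional brain time-activity curves were followed over the scan. Tracer radiochemical purity and specific activity were determined by analytical HPLC at the time of injection.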
# [5] = tested on: Cynomolgus monkey; assay: Uptake in anesthetized cynomolgus monkey putamen after 2.5 mins; format: ADME, organism-based; conditions: in vivo; outline: as §2
# [6] = tested on: Cynomolgus monkey; assay: Uptake in anesthetized cynomolgus monkey putamen after 6.5 mins; format: ADME, organism-based; conditions: in vivo; outline: as §2
# [7] = tested on: Cynomolgus monkey; assay: Ratio of uptake in frontal to cerebellum of anesthetized cynomolgus monkey after 65 mins; format: ADME, organism-based; conditions: in vivo
# Outline: (§3)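 Baseline microPET (Concorde P4) in anesthetized cynomolgus monkey after injection of the [11C]-labelled tracer. Regional time-activity curves were taken, and each region's uptake was divided by cerebellum uptake (low-SERT reference) at 65, 85 and 105 min postinjection.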
# [8] = tested on: Cynomolgus monkey; assay: Ratio of uptake in occipital to cerebellum of anesthetized cynomolgus monkey after 65 mins; format: ADME, organism-based; conditions: in vivo; outline: as §3
# [9] = tested on: Cynomolgus monkey; assay: Ratio of uptake in caudate to cerebellum of anesthetized cynomolgus monkey after 85 mins; format: ADME, organism-based; conditions: in vivo; outline: as §3
# [10] = tested on: Cynomolgus monkey; assay: Ratio of uptake in midbrain to cerebellum of anesthetized cynomolgus monkey after 85 mins; format: ADME, organism-based; conditions: in vivo; outline: as §3
# [11] = tested on: Cynomolgus monkey; assay: Ratio of uptake in pons to cerebellum of anesthetized cynomolgus monkey after 85 mins; format: ADME, organism-based; conditions: in vivo; outline: as §3
# [12] = tested on: Cynomolgus monkey; assay: Ratio of uptake in frontal to cerebellum of anesthetized cynomolgus monkey after 85 mins; format: ADME, organism-based; conditions: in vivo; outline: as §3
# [13] = tested on: Cynomolgus monkey; assay: Uptake in anesthetized cynomolgus monkey midbrain after 15.5 mins; format: ADME, organism-based; conditions: in vivo
# Outline: (§4)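 Baseline microPET scan (P4 scanner) of anesthetized cynomolgus monkeys after injection of the carbon-11 labelled nortropane tracer. Two baseline studies were run per tracer. Radioactivity was followed over time in regional brain time-activity curves.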
# [14] = tested on: Cynomolgus monkey; assay: Uptake in anesthetized cynomolgus monkey midbrain after 27.5 mins; format: ADME, organism-based; conditions: in vivo; outline: as §4
# [15] = tested on: Cynomolgus monkey; assay: Uptake in anesthetized cynomolgus monkey midbrain after 55.0 mins; format: ADME, organism-based; conditions: in vivo; outline: as §4
# [16] = tested on: Cynomolgus monkey; assay: Uptake in anesthetized cynomolgus monkey midbrain after 105.0 mins; format: ADME, organism-based; conditions: in vivo, 1.75 h; outline: as §4
# [17] = tested on: Cynomolgus monkey; assay: Uptake in anesthetized cynomolgus monkey pons after 1.5 mins; format: ADME, organism-based, Macaca mulatta; conditions: rhesus monkey, in vivo, 0.025 h; outline: as §4
# [18] = tested on: Cynomolgus monkey; assay: Uptake in anesthetized cynomolgus monkey pons after 15.5 mins; format: ADME, organism-based; conditions: in vivo; outline: as §2
# [19] = tested on: Cynomolgus monkey; assay: Uptake in anesthetized cynomolgus monkey pons after 18.5 mins; format: ADME, organism-based; conditions: in vivo; outline: as §2
# [20] = tested on: Cynomolgus monkey; assay: Uptake in anesthetized cynomolgus monkey pons after 27.5 mins; format: ADME, organism-based; conditions: in vivo; outline: as §2
# [21] = tested on: Cynomolgus monkey; assay: Uptake in anesthetized cynomolgus monkey pons after 45.0 mins; format: ADME, organism-based; conditions: in vivo, 0.75 h; outline: as §2
# [22] = tested on: Cynomolgus monkey; assay: Uptake in anesthetized cynomolgus monkey pons after 55.0 mins; format: ADME, organism-based; conditions: in vivo; outline: as §2
# [23] = tested on: Cynomolgus monkey; assay: Uptake in anesthetized cynomolgus monkey pons after 85.0 mins; format: ADME, organism-based; conditions: in vivo; outline: as §2
# [24] = tested on: Cynomolgus monkey; assay: Uptake in anesthetized cynomolgus monkey medulla after 1.5 mins; format: ADME, organism-based, Medulla of organ; conditions: in vivo, 0.025 h; outline: as §4
# [25] = tested on: Cynomolgus monkey; assay: Uptake in anesthetized cynomolgus monkey putamen after 12.5 mins; format: ADME, organism-based; conditions: in vivo; outline: as §2
# [26] = tested on: Cynomolgus monkey; assay: Uptake in anesthetized cynomolgus monkey putamen after 15.5 mins; format: ADME, organism-based; conditions: in vivo; outline: as §2
# [27] = tested on: Cynomolgus monkey; assay: Uptake in anesthetized cynomolgus monkey putamen after 45.0 mins; format: ADME, organism-based; conditions: in vivo, 0.75 h; outline: as §2
# [28] = tested on: Cynomolgus monkey; assay: Uptake in anesthetized cynomolgus monkey putamen after 85.0 mins; format: ADME, organism-based; conditions: in vivo; outline: as §2
# [29] = tested on: Cynomolgus monkey; assay: Uptake in anesthetized cynomolgus monkey putamen after 115.0 mins; format: ADME, organism-based; conditions: in vivo; outline: as §2
# [30] = tested on: Cynomolgus monkey; assay: Uptake in anesthetized cynomolgus monkey thalamus after 3.5 mins; format: ADME, organism-based; conditions: in vivo; outline: as §2
# [31] = tested on: Cynomolgus monkey; assay: Uptake in anesthetized cynomolgus monkey thalamus after 9.5 mins; format: ADME, organism-based; conditions: in vivo; outline: as §2
# [32] = tested on: Cynomolgus monkey; assay: Uptake in anesthetized cynomolgus monkey thalamus after 45.0 mins; format: ADME, organism-based; conditions: in vivo, 0.75 h; outline: as §2
# [33] = tested on: Cynomolgus monkey; assay: Uptake in anesthetized cynomolgus monkey thalamus after 55.0 mins; format: ADME, organism-based; conditions: in vivo; outline: as §2
# [34] = tested on: Cynomolgus monkey; assay: Uptake in anesthetized cynomolgus monkey thalamus after 85.0 mins; format: ADME, organism-based; conditions: in vivo; outline: as §2
# [35] = tested on: Cynomolgus monkey; assay: Uptake in anesthetized cynomolgus monkey thalamus after 105.0 mins; format: ADME, organism-based; conditions: in vivo, 1.75 h; outline: as §2
structure (smiles),measurement,setting,value
[11CH3]OC(=O)[C@@H]1C2CCC(C[C@@H]1c1cccc(/C=C/I)c1)N2 (stereo not given in full),Drug uptake,[1],5.77
same,Drug uptake,[2],5.71
same,Drug uptake,[3],4.84
same,Drug uptake,[4],0.35
same,Drug uptake,[5],1.14
same,Drug uptake,[6],4.68
same,Ratio,[7],1
same,Ratio,[8],0.9
same,Ratio,[9],1.5
same,Ratio,[10],2
same,Ratio,[11],1.6
same,Ratio,[12],1.1
same,Drug uptake,[13],6.42
same,Drug uptake,[14],7.14
same,Drug uptake,[15],7.57
same,Drug uptake,[16],7.34
same,Drug uptake,[17],0.29
same,Drug uptake,[18],5.23
same,Drug uptake,[19],5.52
same,Drug uptake,[20],5.94
same,Drug uptake,[21],6.02
same,Drug uptake,[22],6.13
same,Drug uptake,[23],5.86
same,Drug uptake,[24],0.39
same,Drug uptake,[25],5.9
same,Drug uptake,[26],6.17
same,Drug uptake,[27],7.16
same,Drug uptake,[28],6.58
same,Drug uptake,[29],6.28
same,Drug uptake,[30],2.1
same,Drug uptake,[31],5.29
same,Drug uptake,[32],7.14
same,Drug uptake,[33],7.12
same,Drug uptake,[34],6.65
same,Drug uptake,[35],6.3
